# Experimental data of several laboratories.
# Effect on: microbial growth
Compound,organism,method,strain,time,notes,MIC
O=C1NC(=S)S/C1=C\c1ccc(-c2ccc(N(c3ccccc3)c3ccccc3)cc2)cc1,Streptococcus mutans,broth dilution,ATCC25175,,,1000 mg/L
O=c1[nH]c(NCc2ccc(Cl)c(Cl)c2)nc2ncn(CCCCCN3CCOCC3)c12,Bifidobacterium,agar dilution,,48 h,,> 32 mg/L
CNC(=O)c1cc(Oc2ccc(NC(=O)Nc3ccc(Cl)c(C(F)(F)F)c3)cc2)ccn1,Klebsiella aerogenes,,DSM30053,,,> 100 µM
CCCCCCC/C=C/C(=O)N1CC(=O)/C(=C(\C)O)C1=O,Stenotrophomonas maltophilia,,ATCC13637,,,100 mg/L
CC(C)Oc1c(NC(=O)c2ccc(NC(=O)[C@H](CC(N)=O)NC(=O)c3ccc(NC(=O)c4ccc(C#N)s4)cc3)cc2)ccc(C(=O)Nc2ccc(C(=O)O)cc2)c1O,Klebsiella aerogenes,,DSM30053,,,0.25 mg/L
O=c1[nH]c(NCc2ccc(Cl)c(Cl)c2)nc2ncn(CCN3CCOCC3)c12,Bifidobacterium,agar dilution,,48 h,,> 32 mg/L
C[C@@H](O)[C@H]1C(=O)N2C(C(=O)O)=C(S[C@@H]3CN[C@H](C(=O)N(C)C)C3)[C@H](C)[C@H]12,Stenotrophomonas maltophilia,broth dilution,,,clinical isolate,> 64 mg/L
CCCCCCC/C=C/C(=O)N1C(=O)/C(=C(/C)O)C(=O)C1CCC(=O)O (stereo not drawn),Stenotrophomonas maltophilia,,ATCC13637,,,200 mg/L
O=C1NC(=S)S/C1=C\c1ccc(-c2ccc(N(c3ccccc3)c3ccccc3)cc2)c2ccccc12,Streptococcus mutans,broth dilution,ATCC25175,,,1000 mg/L
CCCCCCC/C=C/C(=O)N1C(=O)/C(=C(\O)c2ccc(O)cc2)C(=O)C1CC(C)C (stereo not drawn),Stenotrophomonas maltophilia,,ATCC13637,,,200 mg/L
O=C(O)c1cn(C2CC2)c2cc(N3CCNCC3)c(F)cc2c1=O,Klebsiella aerogenes,,DSM30053,,,0.125 mg/L
O=C1NC(=S)N/C1=C\c1c2ccccc2c(-c2ccc(N(c3ccccc3)c3ccccc3)cc2)c2ccccc12,Streptococcus mutans,broth dilution,ATCC25175,,,> 1000 mg/L
CC(C)Oc1c(NC(=O)c2ccc(NC(=O)[C@H](CC(N)=O)NC(=O)c3ccc(NC(=O)c4ccc(C#N)cn4)cc3)cc2)ccc(C(=O)Nc2ccc(C(=O)O)cc2)c1O,Klebsiella aerogenes,,DSM30053,,,0.25 mg/L
CCCCCCC/C=C/C(=O)N1C(=O)/C(=C(/C)O)C(=O)C1CO (stereo not drawn),Stenotrophomonas maltophilia,,ATCC13637,,,> 200 mg/L
O=C1NC(=S)N/C1=C\c1ccc(-c2ccc(N(c3ccccc3)c3ccccc3)cc2)c2ccccc12,Streptococcus mutans,broth dilution,ATCC25175,,,> 1000 mg/L
